Assay results: ChEMBL document CHEMBL3862013 (Bioorg Med Chem, 2016)

Legend:
[1] = Cytotoxicity against human TZM-bl cells after 3 days by XTT assay; format: toxicity, cell-based; settings: 72 h
Outline: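 Graded compound concentrations added to an equal volume of TZM-bl cells (10^5/ml) and incubated 3 days. XTT added, then formazan read at 450 nm after 4 h. CC50 derived from percent cytotoxicity; mean ± SD.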

[2] = test system: Human immunodeficiency virus 1; test: Antiviral activity against HIV1 3B assessed as inhibition of multi-cycle viral infection in human MT2 cells by measuring p24 production preincubated for 30 mins followed by addition of cells measured after 4 days by sandwich ELISA; format: functional, cell-based
Outline: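 Overnight at 37 °C, then supernatant replaced with fresh medium. Day 4 post-infection, supernatants mixed with equal volume 5% Triton X-100 and p24 measured by sandwich ELISA. IC50 derived from percent inhibition of p24 production; mean ± SD.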

[3] = Cytotoxicity against human MT2 cells after 4 days by XTT assay; format: toxicity, cell-based; settings: mt2, 96 h
Outline: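 Run in parallel with the antiviral assay. Graded compound added to an equal volume of MT-2 cells (10^5 cells/ml) and incubated 4 days. XTT added, and soluble formazan read at 450 nm after 4 hours.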

[4] = Inhibition of HIV1 HXB2 Env-mediated cell-cell fusion using MAGI-CCR5 as target cells and HL2/3 as effector cells preincubated with target cells for 1 hr followed by effector cells addition measured after 24 hrs by beta-galactosidase reporter gene assay; settings: Human immunodeficiency virus 1, HXB2
[5] = test system: Human immunodeficiency virus 1; test: Inhibition of CD4-dependent CXCR4-tropic HIV1 3B cell to cell transmission using Ghost X4/R5 cells as target cells and H9 as effector cells assessed as p24 release incubated for 4 hrs by sandwich ELISA method; format: functional; settings: Human immunodeficiency virus 1, 3B
[6] = test system: Human immunodeficiency virus 1; test: Antiviral activity against ENV pseudotyped HIV1 subtype A/D QA790.204I.ENV.C8; format: functional; settings: Human immunodeficiency virus 1, subtype A/D QA790.204I.ENV.C8
[7] = test system: Human immunodeficiency virus 1; test: Antiviral activity against ENV pseudotyped HIV1 subtype A/D QA790.204I.ENV.E2; format: functional; settings: Human immunodeficiency virus 1, subtype A/D QA790.204I.ENV.E2
[8] = test system: Human immunodeficiency virus 1; test: Antiviral activity against ENV pseudotyped HIV1 subtype A/E AA058; format: functional; settings: Human immunodeficiency virus 1, subtype A/E AA058
[9] = test system: Human immunodeficiency virus 1; test: Antiviral activity against ENV pseudotyped HIV1 PRHPA4259 clone 7; format: functional; settings: Human immunodeficiency virus 1, PRHPA4259 clone 7
[10] = test system: Human immunodeficiency virus 1; test: Antiviral activity against ENV pseudotyped HIV1 subtype C ZM233M.PB6; format: functional; settings: Human immunodeficiency virus 1, subtype C ZM233M.PB6
[11] = test system: Human immunodeficiency virus 1; test: Antiviral activity against ENV pseudotyped HIV1 subtype D QD435.100M.ENV.B5; format: functional; settings: Human immunodeficiency virus 1, subtype D QD435.100M.ENV.B5
[12] = test system: Vesicular stomatitis virus; test: Antiviral activity against G-glycoprotein expressing VSV; format: functional
[13] = test system: Human immunodeficiency virus 1; test: Antiviral activity against X4 tropic HIV1 HXB2 assessed as inhibition of single cycle viral infection in human TZM-bl cells preincubated for 30 mins followed by addition of cells measured after 3 days by luciferase reporter gene assay; format: functional, cell-based
[14] = test system: Human immunodeficiency virus 1; test: Inhibition of CD4-dependent CCR5-tropic HIV1 ADA cell to cell transmission using Ghost X4/R5 cells as target cells and MOLT4 as effector cells assessed as p24 release incubated for 4 hrs by sandwich ELISA method; format: functional, cell-based; settings: Human immunodeficiency virus 1, ADA, MOLT-4, 4 h
[15] = Human immunodeficiency virus 1, 3B, MT2
[16] = Human immunodeficiency virus 1, HXB2, TZM-bl

Cc1nc([C@H](NC(=O)c2ccc(-c3ccc(Cl)cc3)[nH]2)[C@@H]2CCCCN2)sc1CO
CC50 [1]: 23.6 µM
IC50 [2, 15]: 0.85 µM
CC50 [3]: 24.8 µM
IC50 [4]: 8.9 µM
IC50 [5]: 8.8 µM
IC50 [6]: 1.5 µM
IC50 [7]: 0.71 µM
IC50 [8]: 4.4 µM
IC50 [9]: 1.4 µM
IC50 [10]: 1.7 µM
IC50 [11]: 1.6 µM
IC50 [12]: 7.1 µM

Cc1ccc(-c2ccc(C(=O)N[C@H](CN)c3nc(C)c(CO)s3)[nH]2)cc1F
IC50 [13, 16]: 1.1 µM
CC50 [1]: 26.2 µM
IC50 [2, 15]: 0.65 µM
CC50 [3]: 24.3 µM

Cc1ccc(-c2ccc(C(=O)N[C@H](c3nc(C)c(CCO)s3)[C@@H]3CCCCN3)[nH]2)cc1F
IC50 [13, 16]: 10.6 µM
CC50 [1]: 28.8 µM
IC50 [2, 15]: 6.1 µM
CC50 [3]: 29.7 µM

Cc1nc([C@@H](NC(=O)c2ccc(-c3ccc(Cl)c(F)c3)[nH]2)[C@@H]2CCCCN2)sc1CCO
IC50 [13, 16]: 7.5 µM
CC50 [1]: 16.1 µM
IC50 [2, 15]: 3.4 µM
CC50 [3]: 16.9 µM

Cc1nc([C@H](NC(=O)c2ccc(-c3ccc(Cl)c(F)c3)[nH]2)[C@@H]2CCCCN2)sc1CCCO
IC50 [13, 16]: 5.1 µM
CC50 [1]: 8.2 µM
IC50 [2, 15]: 4.5 µM
CC50 [3]: 12.6 µM

Cc1ccc(-c2ccc(C(=O)N[C@@H](c3nc(C)c(CO)s3)[C@@H]3CCCCN3)[nH]2)cc1F
IC50 [13, 16]: 3.8 µM
CC50 [1]: 19.2 µM
IC50 [2, 15]: 1.6 µM
CC50 [3]: 28.2 µM

Cc1nc([C@@H](NC(=O)c2ccc(-c3ccc(Cl)cc3)[nH]2)[C@@H]2CCCCN2)sc1CCO
IC50 [13, 16]: 8.9 µM
CC50 [1]: 17.3 µM
IC50 [2, 15]: 2 µM
CC50 [3]: 26.8 µM

Cc1nc([C@@H](NC(=O)c2ccc(-c3ccc(Cl)c(F)c3)[nH]2)[C@H]2CCCCN2)sc1CO
IC50 [13, 16]: 3 µM
CC50 [1]: 15.2 µM
IC50 [2, 15]: 1.6 µM
CC50 [3]: 17.2 µM

Cc1ccc(-c2ccc(C(=O)N[C@@H](c3nc(C)c(CCCO)s3)[C@@H]3CCCCN3)[nH]2)cc1F
IC50 [13, 16]: 7.9 µM
CC50 [1]: 17 µM
IC50 [2, 15]: 7.4 µM
CC50 [3]: 20.6 µM

Cc1nc([C@@H](CN)NC(=O)c2ccc(-c3ccc(Cl)c(F)c3)[nH]2)sc1CO
CC50 [1]: 26 µM
CC50 [3]: 22.7 µM

Cc1nc([C@H](NC(=O)c2ccc(-c3ccc(Cl)cc3)[nH]2)[C@@H]2CCCCN2)sc1CCCO
IC50 [13, 16]: 7.6 µM
CC50 [1]: 13.7 µM
IC50 [2, 15]: 5.8 µM
CC50 [3]: 19 µM

Cc1nc([C@@H](CN)NC(=O)c2ccc(-c3ccc(Cl)cc3)[nH]2)sc1CO
CC50 [1]: 34.1 µM
CC50 [3]: 28.2 µM

Cc1nc([C@H](CN)NC(=O)c2ccc(-c3ccc(Cl)cc3)[nH]2)sc1CO
CC50 [1]: 33.6 µM
CC50 [3]: 25.8 µM
IC50 [4]: 11.9 µM
IC50 [14]: 30 µM

Cc1nc([C@H](CN)NC(=O)c2ccc(-c3ccc(Cl)c(F)c3)[nH]2)sc1CO
CC50 [1]: 40.5 µM
CC50 [3]: 30.5 µM
IC50 [4]: 15.2 µM

Cc1ccc(-c2ccc(C(=O)N[C@@H](CN)c3nc(C)c(CO)s3)[nH]2)cc1F
IC50 [13, 16]: 1.7 µM
CC50 [1]: 35 µM
IC50 [2, 15]: 0.91 µM
CC50 [3]: 31.6 µM

Cc1ccc(-c2ccc(C(=O)N[C@@H](c3nc(C)c(CCO)s3)[C@@H]3CCCCN3)[nH]2)cc1F
IC50 [13, 16]: 6.3 µM
CC50 [1]: 15.3 µM
IC50 [2, 15]: 3 µM
CC50 [3]: 21.2 µM

Cc1nc([C@H](NC(=O)c2ccc(-c3ccc(Cl)c(F)c3)[nH]2)[C@@H]2CCCCN2)sc1CCO
IC50 [13, 16]: 8 µM
CC50 [1]: 15.1 µM
IC50 [2, 15]: 2.9 µM
CC50 [3]: 16.8 µM

Cc1ccc(-c2ccc(C(=O)N[C@H](c3nc(C)c(CO)s3)[C@@H]3CCCCN3)[nH]2)cc1F
IC50 [13, 16]: 2.7 µM
CC50 [1]: 18 µM
IC50 [2, 15]: 3 µM
CC50 [3]: 16.1 µM

Cc1nc([C@H](NC(=O)c2ccc(-c3ccc(Cl)c(F)c3)[nH]2)[C@H]2CCCCN2)sc1CO
IC50 [13, 16]: 3.2 µM
CC50 [1]: 17.4 µM
IC50 [2, 15]: 2.6 µM
CC50 [3]: 26 µM

Cc1nc([C@H](NC(=O)c2ccc(-c3ccc(Cl)cc3)[nH]2)[C@@H]2CCCCN2)sc1CCO
IC50 [13, 16]: 5.7 µM
CC50 [1]: 15.4 µM
IC50 [2, 15]: 4.6 µM
CC50 [3]: 21 µM

Cc1nc(C(NC(=O)c2ccc(-c3ccc(Cl)cc3)[nH]2)C2CCCCN2)[nH]c1CO (stereo in doubt; 35A)
IC50 [13, 16]: 14.1 µM
CC50 [1]: 30 µM
IC50 [2, 15]: 10.2 µM
CC50 ([3]; 96 h): 36.6 µM

Cc1nc(C(NC(=O)c2ccc(-c3ccc(Cl)cc3)[nH]2)C2CCCCN2)[nH]c1CO (stereo in doubt; 35B)
IC50 ([13]; tzm-bl): 15.8 µM
CC50 [1]: 33.8 µM
IC50 ([2]; mt2): 18 µM
CC50 ([3]; 96 h): 45.2 µM

Cc1nc(C(NC(=O)c2ccc(-c3ccc(Cl)c(F)c3)[nH]2)C2CCCCN2)[nH]c1CO (stereo in doubt; 36A)
IC50 [13, 16]: 8.8 µM
CC50 [1]: 26.7 µM
IC50 ([2]; mt2): 10.6 µM
CC50 ([3]; 96 h): 31.1 µM

Cc1nc(C(NC(=O)c2ccc(-c3ccc(Cl)c(F)c3)[nH]2)C2CCCCN2)[nH]c1CO (stereo in doubt; 36B)
IC50 ([13]; tzm-bl): 16 µM
CC50 [1]: 30.7 µM
IC50 ([2]; mt2): 22.8 µM
CC50 ([3]; 96 h): 36.4 µM

Cc1ccc(-c2ccc(C(=O)NC(c3nc(C)c(CO)[nH]3)C3CCCCN3)[nH]2)cc1F (stereo in doubt; 37A)
IC50 [13, 16]: 9.4 µM
CC50 [1]: 33.3 µM
IC50 [2, 15]: 12.9 µM
CC50 ([3]; 96 h): 28.4 µM

Cc1ccc(-c2ccc(C(=O)NC(c3nc(C)c(CO)[nH]3)C3CCCCN3)[nH]2)cc1F (stereo in doubt; 37B)
IC50 ([13]; tzm-bl): 16.9 µM
CC50 [1]: 34.5 µM
IC50 ([2]; mt2): 22.3 µM
CC50 ([3]; 96 h): 37.1 µM
